The text below walks through data of PubChem BioAssay AID651783 (The Scripps Research Institute Molecular Screening Center, 2012).

The campaign covered roughly 2,400 compounds. About 2,000 (83%) were called active.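 How the source made its calls: active means activation above a cutoff set at the run's mean compound activation plus 3 SD (cut at about 39% in these data); inactive means the rest.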 The set was probably picked from earlier hits. Only a sample is shown.

Trace amine-associated receptor 1 (Homo sapiens), sequence (Q96RJ0 whole entry, looked up): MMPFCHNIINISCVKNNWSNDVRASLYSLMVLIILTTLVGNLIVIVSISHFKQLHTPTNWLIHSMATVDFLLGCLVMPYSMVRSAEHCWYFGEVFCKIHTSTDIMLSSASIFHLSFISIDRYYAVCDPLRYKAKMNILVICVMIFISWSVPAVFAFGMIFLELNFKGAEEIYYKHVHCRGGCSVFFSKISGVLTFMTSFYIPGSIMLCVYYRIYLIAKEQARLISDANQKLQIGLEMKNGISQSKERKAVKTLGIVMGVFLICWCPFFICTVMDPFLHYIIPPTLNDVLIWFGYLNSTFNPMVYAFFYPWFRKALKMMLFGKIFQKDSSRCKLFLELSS

This assay has as its target Trace amine-associated receptor 1 (Homo sapiens) (UniProt Q96RJ0). Briefly: human TAAR1 agonists, retest of hits, confirmation, Fluo-8 calcium fluorescence, CHO RD-HGA16 cells (AID 651783).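 Further: promiscuous G-alpha-16 overexpression reroutes TAAR1 signalling from cAMP to calcium; peak fluorescence divided by basal pre-compound fluorescence per well.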 Particulars: CHO RD-HGA16 TAAR1, Fluo-8 calcium fluorescence; at 3 µM; hits give high values; scaled: DMSO 0%, maximal phenethylamine 100%. A digest of the protocol: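 Signal – Fluo-8 calcium fluorescence, 5 s basal then 140 s kinetic read · Assay system – RD-HGA16 CHO cells co-expressing hTAAR1 and promiscuous Gα16 · Times – Fluo-8 loading 75 min 37 °C and 30 min RT · Dosing – single nominal final dose of 3 µM per compound · Benchmarks – low DMSO wells, high PEA EC100 wells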
For `CN(C)c1ccc(/C=C2\NC(=S)N(Cc3ccccc3)C2=O)cc1`, the activation was 51.1% (active).
The value for `CCCCCc1c(Cc2ccccc2)ncn1CCc1ccccc1OC` was 84.3% (active).
With `O=C(Nc1ccc(Cl)cc1)N1CCc2[nH]c3ccccc3c2C1` the figure was 21.7% (inactive); with `O=C1CCCC(O)=C1C=NCCc1ccccc1`, 74.5% (active).
With `O=C(COC(=O)Cc1ccccc1F)NCCc1ccccc1` the figure was 73% (active); with `CCCn1c(O)c(CN2CCCC(C)C2)c(C)c(C#N)c1=O` (configuration not stated), 85% (active).
For the compound `CCCOc1ccc(-c2c(C(=O)N/N=C/c3ccco3)nnn2-c2nonc2N)cc1`, the activation is 73.1% (active).
With `CSc1nc(N)c(C#N)c(-c2ccccc2Cl)c1C#N` the figure was 58.5% (active); with `O=C(NCCc1ccccc1)C(=O)NCC1OCCN1S(=O)(=O)c1cccs1` (configuration not stated), 70.4% (active); with `O=C(/C=C/[C@H]1O[C@@H](n2cnc3c(NC(=O)c4ccccc4)ncnc32)[C@H](O)[C@@H]1O)NCc1ccccc1`, 0.79% (inactive).
On to `OC(CNCCc1ccc(Cl)cc1Cl)COc1ccccc1` (configuration not stated), for which the activation is 87.4% (active).
With `CCC(C(=O)Nc1ccc(C(C)C)cc1)c1ccccc1` (configuration not stated) the figure was 114% (active); with `C[C@H](NC(=O)c1ccccc1)C(=O)OCC(=O)c1c[nH]c2ccccc12`, 79.6% (active).
Turning to `CCc1c(-c2ccccc2OC)ncn1CCc1ccccc1OC`, the activation was 82.6% (active).
With `O=C(Cc1ccc(Cl)cc1)NC(=S)Nc1ccccc1O` the figure was 134% (active).
With `Cc1ccn2c(=O)c(C(=O)NCCC3=CCCCC3)c(O)nc2c1` the figure was 106% (active).
With `O=C(Nc1ccccc1)Nc1nnc(COc2ccccc2F)s1` the figure was 71.7% (active).
With `O=[N+]([O-])c1cc(S(=O)(=O)NCCc2ccccn2)ccc1Cl`, the activation was 76.4% (active).
Turning to `COc1ccc(NC(=O)C(=O)NCC(c2ccco2)N2CCc3ccccc3C2)cc1` (configuration not stated), the activation was 40.5% (active).
The value for `CCCc1cc(C(=O)Nc2ccc(C(=O)OC)cc2)cs1` was 1.29% (inactive).
The value for `COc1ccc(OC)c(C(c2nnnn2C(C)(C)C)N2CCc3ccccc3C2)c1` (configuration not stated) was 66.7% (active); that for `O=C(c1noc2c1CCCC2)N1CCc2ccccc2C1` was 68% (active).
With `NC[C@H](Cc1ccccc1)NCCc1cc(C(F)(F)F)cc(C(F)(F)F)c1` the figure was 55.9% (active).
Consider `CC(Oc1ccc(Cl)cc1)C(=O)OCC(=O)Nc1ncc(Cl)cc1Cl` (configuration not stated), for which the activation was 30.3% (inactive).
As to `NC(Cc1ccccc1)c1csc(Nc2cc(Oc3ccccc3)ncn2)n1` (configuration not stated), the activation is 87% (active).
With `O=C(N[C@H](C(=O)N1CCC[C@H]1C(=O)NCCc1ccccc1Cl)c1ccccc1)c1ccccc1` the figure was 83.6% (active); with `Fc1ccc(NC(=S)N2CCc3[nH]c4ccccc4c3C2)cc1`, 32.8% (inactive); with `O=C(NNC(=S)NC(=O)c1cn(-c2ccccc2)nc1-c1ccccc1)c1ccncc1`, 103% (active).
With `COc1cc(OC)cc(C(=O)N[C@H](C(=O)OCC(=O)NC(C)c2ccccc2)C(C)C)c1` (some centres not stated) the figure was 41.1% (active); with `C#CCOc1ccc(/C=C2/C(=O)NN(c3ccccc3)C2=O)cc1OC`, 88% (active).
The value for `O=C(CCCN=C1NS(=O)(=O)c2ccccc21)OCC(=O)c1ccc(F)c(F)c1` was 83.8% (active).
For the compound `CC(NC(=O)c1cc(-c2ccccc2)on1)c1ccccc1` (configuration not stated), the activation was 66.5% (active).
The value for `Nc1nnn(CC(=O)N/N=C/c2ccccc2)n1` was 61.6% (active).
With `N#Cc1ccc(OCCCN2CCC(C(O)(c3ccccc3)c3ccccc3)CC2)c(F)c1` the figure was 36.6% (inactive); with `Oc1ccc2ccc3cccc[n+]3c2c1`, 60.5% (active).
The value for `COc1cccc(N(CC(=O)N2CCc3ccccc3C2)S(C)(=O)=O)c1` was 63.4% (active).
With `S=C(NCCCc1cnc[nH]1)NCCCN(Cc1ccc(Cl)c(Cl)c1)c1ccc(Br)cn1`, the activation is 58% (active).
The value for `COCCCn1c(Cc2csc(Nc3cccc(Cl)c3)n2)nnc1SCC(=O)OC1CCCCC1` was -1.89% (inactive).
The value for `O=C(CSc1nc(-c2ccco2)cc(C(F)(F)F)n1)NCc1cccs1` was -0.49% (inactive).
With `Cc1ccc(Cl)cc1N1CCN(C(=O)c2cccc3c(=O)c(C)c(-c4ccccc4)oc23)CC1` the figure was 113% (active); with `CCN(CC)c1ccc2oc(=O)c(C)nc2c1`, 34.1% (inactive).
Turning to `CCCCc1c(-c2ccc(Cl)cc2)ncn1CCc1ccccc1OC`, the activation is 81% (active).
The value for `Cc1ccccc1-c1nc(CS(=O)(=O)CC(=O)N2CCc3ccccc3C2)c(C)o1` was 68.7% (active); that for `CC(=O)Oc1ccc(Cn2c(C)c(C(=O)NCc3ccc(C#N)cc3)sc2=O)cc1` was 113% (active); that for `CN(C)CCCN(C(=O)c1ccc(S(=O)(=O)N2CCCCCC2)cc1)c1nc2ccc(Br)cc2s1` was 44% (active).
The value for `CC(Oc1ccc2ccccc2c1)C(=O)NNC(=S)NC(=O)c1ccco1` (configuration not stated) was 76% (active).
The value for `Cn1c(=O)c(=O)n(C)c2cc(S(=O)(=O)NCCc3ccccc3)ccc21` was 98.3% (active); that for `COc1ccc(CC(N)c2csc(NC(=O)Cc3ccccc3)n2)cc1` (configuration not stated) was 57.8% (active).
Consider `O=C1C=C(c2ccc(Cl)cc2)C(=O)N1Nc1ccccc1`, for which the activation was 58.5% (active).
With `COc1ccc(Cl)cc1C(=O)NNC(=S)NC(=O)/C=C/c1ccco1` the figure was 108% (active).
With `COc1cccc(-c2cnc(OC(C)(C)C)nc2OC(C)(C)C)c1` the figure was 38.6% (active); with `Cc1cc(C)c2cc(C#N)c(N3CCNCC3)nc2c1`, 90.6% (active).
In the case of `c1ccc2c(c1)OCC(CNc1ncnc3nc[nH]c13)O2` (configuration not stated), the activation is 210% (active).
The value for `CCCCC(=O)NNC(=S)NC(=O)C(c1ccccc1)c1ccccc1` was 152% (active); that for `COc1ccc(C(=O)NC(=S)NNC(=O)CCc2ccccc2)cc1` was 115% (active).
With `CN(C(=O)CN(CCO)CC(=O)N(C)C(C)(C)Cc1ccccc1)C(C)(C)Cc1ccccc1` the figure was 101% (active); with `CCCCOc1ccc(CSC(=N)N)cc1[N+](=O)[O-]`, 48% (active).
The value for `NC(c1ccccc1)c1csc(NC(=O)Nc2cccc(C(F)(F)F)c2)n1` (configuration not stated) was 61.4% (active); that for `CCCCCc1c(-c2cccc(Br)c2)ncn1CCc1ccccc1OC` was 37.5% (active); that for `CCOc1ccc(Br)cc1CSC(=N)N` was 73.8% (active).
With `CN(C)CCCN(C(=O)c1ccc(S(=O)(=O)N2CCCc3ccccc32)cc1)c1nc2ccc(F)cc2s1`, the activation is 62.2% (active).
As for `O=C(Nc1ccc(F)cc1)Nc1nnc([C@H]2C[C@H](O)[C@@H](CO)O2)s1`, the activation was 52.9% (active).
